Target: EcCATI (type I chloramphenicol acetyltransferase) (Escherichia coli, UniProt P62577)
Experiment: Direct ESI-MS
Format: binding
Details: for Cooperativity factor α: second ligand of the same type binding to EcCATI:1Ligand; for Cooperativity factor β: third ligand of the same type binding to EcCATI:2Ligands
Summary of the method: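 Recombinant E. coli type I CAT (Rosetta2 BL21 DE3; heat step, anion-exchange, gel filtration) desalted into 200 mM ammonium acetate pH ~7.0 and mixed with ligand freshly prepared in the same buffer. Trimer at ~10 μM final, with the protein:ligand ratio varied by ligand. Nano-ESI on a Q-TWIMS-TOF under native-preserving settings. Bound/free abundance ratios were fitted to a stepwise three-site model giving intrinsic Kd, α and β. Values are mean ± SD.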

EcCATI (type I chloramphenicol acetyltransferase), sequence (P62577 whole entry, looked up): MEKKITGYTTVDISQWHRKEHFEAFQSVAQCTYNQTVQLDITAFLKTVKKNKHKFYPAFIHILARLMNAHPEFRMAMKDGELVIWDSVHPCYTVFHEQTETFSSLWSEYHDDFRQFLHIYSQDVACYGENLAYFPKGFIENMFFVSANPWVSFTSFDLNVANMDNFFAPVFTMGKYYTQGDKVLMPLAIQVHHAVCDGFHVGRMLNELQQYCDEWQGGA

Row | SMILES | Cooperativity factor α | Cooperativity factor β
1 | O=C(N[C@H](CO)[C@H](O)c1ccc([N+](=O)[O-])cc1)C(Cl)Cl [Chl, chloramphenicol] | 0.5 | 0.2
2 | CCSCCNC(=O)CCNC(=O)[C@H](O)C(C)(C)COP(=O)(O)OP(=O)(O)OC[C@H]1O[C@@H](n2cnc3c(N)ncnc32)[C@H](O)[C@@H]1OP(=O)(O)O [S-Et-CoA, S-ethyl-CoA] | 0.8 | 0.5
